From ChEMBL document CHEMBL1148000, “Naphthyl piperazines with dual activity as 5-HT1D antagonists and 5-HT reuptake inhibitors” (Bioorg Med Chem Lett, 2007)
Calls of active or inactive are those of the source. The rule behind the calls is not given here.

Experiments:
D(2) dopamine receptor = D(2) dopamine receptor (Rattus norvegicus, UniProt P61169); test: Displacement of [3H]raclopride from dopamine D2 receptor in rat caudate membranes; format: cell membranes, Membrane
Summary of the method: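 D2 binding was measured in rat caudate membranes with [3H]-raclopride. Ki (nM) is the mean of runs in triplicate.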

[1] = target: T1, 5-hydroxytryptamine receptor 1A (Homo sapiens, UniProt P08908); test: Displacement of [3H]8-OH-DPAT from human 5HT1A expressed in LM(tk-) cells; format: cell-based
T1 sequence (P08908 whole entry): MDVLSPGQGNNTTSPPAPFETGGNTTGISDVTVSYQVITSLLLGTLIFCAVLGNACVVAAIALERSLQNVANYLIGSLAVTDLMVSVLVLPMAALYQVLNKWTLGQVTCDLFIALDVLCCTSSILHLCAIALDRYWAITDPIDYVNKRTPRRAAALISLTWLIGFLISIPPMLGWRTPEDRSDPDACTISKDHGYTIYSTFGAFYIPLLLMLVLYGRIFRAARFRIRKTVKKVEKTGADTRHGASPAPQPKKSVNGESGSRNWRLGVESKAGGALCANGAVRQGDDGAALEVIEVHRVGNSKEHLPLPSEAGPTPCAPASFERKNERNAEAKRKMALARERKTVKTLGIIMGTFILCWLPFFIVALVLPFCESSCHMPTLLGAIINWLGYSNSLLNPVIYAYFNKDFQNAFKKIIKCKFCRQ
Summary of the method: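 Human 5-HT1A was cloned into L-M(tk-) cells, and membrane homogenates were prepared. Binding used [3H]-8-OH-DPAT as radioligand. Ki (nM) is the mean of runs in triplicate.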

[2] = target: 5-hydroxytryptamine receptor 1B (Homo sapiens, UniProt P28222); test: Displacement of [3H]GR-125743 from human 5HT1B expressed in LM(tk-) cells; format: cell-based
Chain of 5-hydroxytryptamine receptor 1B (P28222 whole entry): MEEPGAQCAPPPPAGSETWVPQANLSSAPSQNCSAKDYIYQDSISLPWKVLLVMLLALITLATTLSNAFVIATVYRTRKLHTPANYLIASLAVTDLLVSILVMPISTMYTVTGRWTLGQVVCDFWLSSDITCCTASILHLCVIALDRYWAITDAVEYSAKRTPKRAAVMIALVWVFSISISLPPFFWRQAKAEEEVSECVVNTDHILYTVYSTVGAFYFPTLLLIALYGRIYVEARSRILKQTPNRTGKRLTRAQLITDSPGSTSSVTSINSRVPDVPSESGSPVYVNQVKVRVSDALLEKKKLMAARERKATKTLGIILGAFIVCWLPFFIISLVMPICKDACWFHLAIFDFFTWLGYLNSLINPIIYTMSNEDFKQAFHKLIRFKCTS
Summary of the method: (§1)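 Human 5-HT1B or 5-HT1D receptors were cloned into L-M(tk-) cells, and membrane homogenates were prepared from these cells. Binding used [3H]-GR125743 as radioligand. Ki (nM) is the mean of runs in triplicate.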

[3] = target: T2, 5-hydroxytryptamine receptor 1D (Homo sapiens, UniProt P28221); test: Functional antagonism of 5-HT-stimulated GTP-gamma-[35S] binding to human 5HT1D expressed in LM(tk-) cells at 30 nM; design: scale not given: the % may be the effect or the level left
T2 sequence (P28221 whole entry): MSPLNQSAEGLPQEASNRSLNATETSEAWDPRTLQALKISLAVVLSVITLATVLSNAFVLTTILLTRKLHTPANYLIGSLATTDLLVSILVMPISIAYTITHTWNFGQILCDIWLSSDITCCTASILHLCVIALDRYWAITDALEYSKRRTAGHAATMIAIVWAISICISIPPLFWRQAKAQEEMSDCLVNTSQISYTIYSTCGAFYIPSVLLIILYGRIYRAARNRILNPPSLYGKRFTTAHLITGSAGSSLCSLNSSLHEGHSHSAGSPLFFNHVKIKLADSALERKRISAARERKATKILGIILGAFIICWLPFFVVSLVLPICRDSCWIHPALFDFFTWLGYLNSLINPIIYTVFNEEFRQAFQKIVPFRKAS

[4] = target: T2, 5-hydroxytryptamine receptor 1D; test: Displacement of [3H]GR-125743 from human 5HT1D expressed in LM(tk-) cells; format: cell-based; summary of the method: as §1
[5] = target: T3, Adrenergic receptor alpha-1 (Rattus norvegicus, UniProt P15823+P23944+P43140); test: Displacement of [3H]prazosin from adrenergic alpha-1 receptor in rat cortical membranes; format: cell membranes, Membrane
T3 sequence (P15823 whole entry): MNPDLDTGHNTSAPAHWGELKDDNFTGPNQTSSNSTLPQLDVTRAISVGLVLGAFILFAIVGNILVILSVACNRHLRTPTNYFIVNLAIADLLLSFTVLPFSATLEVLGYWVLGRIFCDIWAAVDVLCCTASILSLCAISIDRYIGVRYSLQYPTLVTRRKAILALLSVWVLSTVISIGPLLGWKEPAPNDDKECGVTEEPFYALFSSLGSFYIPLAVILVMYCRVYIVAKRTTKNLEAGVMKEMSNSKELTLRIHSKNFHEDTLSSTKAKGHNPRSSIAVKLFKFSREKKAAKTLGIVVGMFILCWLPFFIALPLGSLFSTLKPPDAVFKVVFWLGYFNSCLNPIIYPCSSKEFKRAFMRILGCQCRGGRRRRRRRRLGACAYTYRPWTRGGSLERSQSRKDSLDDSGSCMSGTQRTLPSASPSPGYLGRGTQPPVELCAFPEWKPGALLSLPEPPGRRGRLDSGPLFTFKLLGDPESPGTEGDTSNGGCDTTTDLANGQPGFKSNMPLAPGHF
T3 sequence (P23944 whole entry): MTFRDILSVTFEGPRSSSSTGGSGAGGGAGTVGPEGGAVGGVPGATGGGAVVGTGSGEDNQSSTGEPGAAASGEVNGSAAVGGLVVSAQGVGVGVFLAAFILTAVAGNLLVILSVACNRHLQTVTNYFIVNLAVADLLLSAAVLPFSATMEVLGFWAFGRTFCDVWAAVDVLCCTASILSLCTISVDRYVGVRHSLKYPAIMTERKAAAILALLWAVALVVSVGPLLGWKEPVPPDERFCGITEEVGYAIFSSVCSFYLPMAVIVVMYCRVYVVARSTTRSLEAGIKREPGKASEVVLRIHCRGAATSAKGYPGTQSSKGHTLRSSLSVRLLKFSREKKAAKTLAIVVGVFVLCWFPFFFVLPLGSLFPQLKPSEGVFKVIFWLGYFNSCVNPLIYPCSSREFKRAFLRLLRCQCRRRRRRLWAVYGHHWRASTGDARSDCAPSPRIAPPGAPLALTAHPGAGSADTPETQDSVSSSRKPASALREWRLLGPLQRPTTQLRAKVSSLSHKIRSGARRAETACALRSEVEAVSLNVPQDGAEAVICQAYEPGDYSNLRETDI
T3 sequence (P43140 whole entry): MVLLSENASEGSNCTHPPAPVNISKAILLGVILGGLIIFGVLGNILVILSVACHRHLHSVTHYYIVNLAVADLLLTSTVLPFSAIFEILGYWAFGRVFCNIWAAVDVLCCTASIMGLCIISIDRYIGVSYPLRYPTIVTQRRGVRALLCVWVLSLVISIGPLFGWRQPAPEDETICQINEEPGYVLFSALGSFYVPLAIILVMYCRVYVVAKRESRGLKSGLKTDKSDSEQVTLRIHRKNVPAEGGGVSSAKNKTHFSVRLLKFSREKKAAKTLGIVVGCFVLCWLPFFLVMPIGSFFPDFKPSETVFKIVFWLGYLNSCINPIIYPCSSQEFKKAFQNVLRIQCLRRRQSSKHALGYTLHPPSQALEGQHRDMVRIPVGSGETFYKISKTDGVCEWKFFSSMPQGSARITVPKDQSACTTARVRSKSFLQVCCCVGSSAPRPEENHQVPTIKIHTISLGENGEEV
Summary of the method: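 Rat cortex membranes were used, with [3H]-prazosin as radioligand for α1 binding. Ki (nM) is the mean of runs in triplicate.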

Hypothalamus = test: Increase in extracellular 5HT level in guinea pig hypothalamus at 10 mg/kg, po after 3 hrs; format: functional, organism-based; design: dose 10 mg/kg; settings: Cavia porcellus
Summary of the method: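 Microdialysis was done in the hypothalamus of freely moving guinea pigs. Dosing was 10 mg/kg po. Extracellular 5-HT is expressed as a percentage of a pre-injection control period, assessed over 3 h post-dose, as means + SEM.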

[6] = target: Sodium-dependent serotonin transporter (Homo sapiens, UniProt P31645); test: Displacement of [3H]citalopram from human 5HT transporter expressed in HEK293 cells; format: cell-based
Chain of Sodium-dependent serotonin transporter (P31645 whole entry): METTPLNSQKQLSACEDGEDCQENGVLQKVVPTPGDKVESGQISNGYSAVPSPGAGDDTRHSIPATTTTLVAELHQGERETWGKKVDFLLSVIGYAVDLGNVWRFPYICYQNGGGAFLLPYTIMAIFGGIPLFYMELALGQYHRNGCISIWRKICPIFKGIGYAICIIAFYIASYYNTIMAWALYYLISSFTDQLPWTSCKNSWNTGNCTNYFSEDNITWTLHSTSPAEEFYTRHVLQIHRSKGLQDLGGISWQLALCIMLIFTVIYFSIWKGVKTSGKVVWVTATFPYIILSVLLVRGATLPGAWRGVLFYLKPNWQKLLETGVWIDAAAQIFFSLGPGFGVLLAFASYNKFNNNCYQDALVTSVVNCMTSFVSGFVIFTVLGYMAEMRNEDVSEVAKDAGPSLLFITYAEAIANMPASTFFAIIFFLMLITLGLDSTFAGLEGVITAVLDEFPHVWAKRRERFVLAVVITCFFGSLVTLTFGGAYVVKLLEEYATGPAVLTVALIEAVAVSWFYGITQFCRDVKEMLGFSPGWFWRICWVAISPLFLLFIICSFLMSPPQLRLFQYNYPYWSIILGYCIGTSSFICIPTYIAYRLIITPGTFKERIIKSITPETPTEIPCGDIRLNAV
Summary of the method: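 Human serotonin transporter was expressed in HEK293 cells. Inhibition was measured as displacement of [3H]-citalopram. Ki (nM) is the mean of runs in triplicate.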

[7] = target: T2, 5-hydroxytryptamine receptor 1D; test: Antagonist activity at human 5HT1D expressed in LM(tk-) cells by [35S]GTPgamma binding assay; format: functional, cell-based
Summary of the method: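 5-HT dose–response curves for [35S]GTPγS binding were run in LM(tk-) cells stably expressing the human 5-HT1D receptor. Antagonism was read as the rightward shift of these curves. Results are given as KB or as % displacement at 30 nM.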

Chain of D(2) dopamine receptor (P61169 whole entry): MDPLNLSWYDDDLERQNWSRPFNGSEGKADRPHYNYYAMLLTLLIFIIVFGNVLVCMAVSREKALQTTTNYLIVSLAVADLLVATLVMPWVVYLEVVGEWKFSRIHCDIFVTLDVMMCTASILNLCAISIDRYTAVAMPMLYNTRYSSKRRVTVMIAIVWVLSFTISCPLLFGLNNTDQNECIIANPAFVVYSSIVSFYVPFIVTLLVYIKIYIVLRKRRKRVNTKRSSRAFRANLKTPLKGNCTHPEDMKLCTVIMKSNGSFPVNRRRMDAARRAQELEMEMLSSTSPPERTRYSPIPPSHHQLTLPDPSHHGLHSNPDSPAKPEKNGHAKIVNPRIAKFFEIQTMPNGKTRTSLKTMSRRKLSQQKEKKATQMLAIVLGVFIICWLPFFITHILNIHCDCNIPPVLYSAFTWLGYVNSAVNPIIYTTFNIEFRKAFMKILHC

Ki (D(2) dopamine receptor) [nM]	Ki [1] [nM]	Ki [2] [nM]	Activity [3] [%]	Ki [4] [nM]	Ki [5] [nM]	Ki [6] [nM]	Kb [7] [nM]	SMILES	Activity (Hypothalamus)
287	26	21	124	0.9	353	2.2	–	C[C@H]1CN(c2cccc3cc(C#N)ccc23)CCN1CC[C@@H]1OCCc2cc(C(N)=O)ccc21	Active
704	–	> 1000	–	10	96	8.1	0.86	NC(=O)c1ccc2c(c1)CCO[C@H]2CCN1CCN(c2ccc3cc(F)ccc3c2)CC1	–
1170	307	> 1000	–	14	91	2.1	4.05	C[C@H]1CN(c2ccc3cc(F)ccc3c2)CCN1CC[C@@H]1OCCc2cc(C(N)=O)ccc21	–
4.7	–	281	–	56	16	0.8	0.01	C[C@@H]1CN(c2cccc3cc(F)ccc23)CCN1CCC1OCCc2cc(C(N)=O)ccc21 (some centres undefined)	–
26	13	114	–	14	64	1.3	0.05	C[C@H]1CN(c2cccc3cc(F)ccc23)CCN1CC[C@@H]1OCc2cc(C(N)=O)ccc21	–
88	16	15	101	1	178	5.7	–	N#Cc1ccc2c(N3CCN(CC[C@@H]4OCCc5cc(C(N)=O)ccc54)CC3)cccc2c1	–
78	105	91	–	88	74	7.4	11.1	C[C@@H]1CN(c2cccc3cc(F)ccc23)CCN1CC[C@H]1OCCc2cc(C(N)=O)ccc21	–
107	13	> 1000	–	67	43	8.8	1.9	C[C@H]1CN(c2cccc3cc(F)ccc23)CCN1CC[C@H]1OCc2cc(C(N)=O)ccc21	–
346	–	88	–	1.8	338	1.3	0.18	C[C@H]1CN(c2cccc3cc(C#N)ccc23)CCN1CC[C@H]1OCc2cc(C(N)=O)ccc21	–
71	115	103	–	7	80	3	0.01	C[C@@H]1CN(c2cccc3cc(F)ccc23)CCN1CC[C@@H]1OCCc2cc(C(N)=O)ccc21	–

SMILES	Ki (D(2) dopamine receptor) [nM]	Ki [1] [nM]	Ki [2] [nM]	Activity [3] [%]	Ki [4] [nM]	Ki [5] [nM]	Ki [6] [nM]	Kb [7] [nM]	Activity (Hypothalamus)
NC(=O)c1ccc2c(c1)CCOC2CCN1CC=C(c2c[nH]c3cc(F)ccc23)CC1 (centres undefined)	42	–	203	–	8	0.7	0.1	4.3	–
